Test results published in ChEMBL document CHEMBL5506013, “Mitochondria-Selective Dicationic Small-Molecule Ligand Targeting G-Quadruplex Structures for Human Colorectal Cancer Therapy” (J Med Chem, 2024).
Calls of active or inactive are those of the source. No cut-off for these calls is given here.

Assays:
HepG2 = experiment: Antiproliferative activity against human HepG2 cells measured after 48 hrs by MTT assay; type: functional, cell-based; conditions: HepG2, 48 h
How it was run: (§1)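 Cells exposed to the ligands for 48 h. Viability was read by MTT, and the IC50 was derived from the response.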

[1] = Antiproliferative activity against human BJ cells measured after 48 hrs by MTT assay; type: toxicity, cell-based; conditions: BJ cells; how it was run: as §1
Quadruplex DNA [2] = experiment: Binding affinity to mito 29 G4 DNA (unknown origin) assessed as dissociation constant measured upto 150 secs by isothermal titration calorimetry assay; type: nucleic-acid assay; conditions: time <= 150.0 sec
Quadruplex DNA [3] = experiment: Binding affinity to mito 55 G4 DNA (unknown origin) assessed as dissociation constant measured upto 150 secs by isothermal titration calorimetry assay; type: nucleic-acid assay
Quadruplex DNA [4] = experiment: Binding affinity to mito 0.5-15 G4 DNA (unknown origin) assessed as dissociation constant measured upto 150 secs by isothermal titration calorimetry assay; type: nucleic-acid assay
HCT-116 [5] = experiment: Downregulation of ND2 gene expression in human HCT-116 cells at 0 to 4 uM measured after 48 hrs by q-PCR analysis; type: functional, cell-based; conditions: dose 0-4 µM
HCT-116 [6] = experiment: Downregulation of ND2 mRNA level in human HCT-116 cells at 0 to 4 uM measured after 48 hrs by qRT-PCR analysis; type: functional, cell-based; conditions: dose 0-4 µM
HCT-116 [7] = experiment: Downregulation of ND3 protein level in human HCT-116 cells at upto 4 uM incubated for 48 hrs by Western blot analysis; type: functional, cell-based
HCT-116 [8] = experiment: Downregulation of ATP6 protein level in human HCT-116 cells at upto 4 uM incubated for 48 hrs by Western blot analysis; type: functional, cell-based
HCT-116 [9] = experiment: Downregulation of mitochondrial respiratory chain complex I level in human HCT-116 cells at upto 4 uM measured after 48 hrs by Western blot analysis; type: functional, cell-based
HCT-116 [10] = experiment: Induction of mitochondrial permeability transition pore opening in human HCT-116 cells measured after 48 hrs by calcein-AM staining based assay; type: functional, cell-based; conditions: dose <= 4.0 µM
HCT-116 [11] = experiment: Induction of mitochondrial dysfunction in human HCT-116 cells assessed as decrease in oxygen consumption rate at upto 4 uM incubated for 3 hrs by Seahorse XFe24 analyzer; type: functional, cell-based
How it was run: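 Seahorse Mito-stress and glycolysis stress tests on HCT116 cells treated with ligand for 3 h. Oxygen consumption rate and extracellular acidification rate recorded.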

Quadruplex DNA [12] = experiment: Binding affinity to mito 55 G4 DNA (unknown origin) assessed as increase in fluorescence intensity by fluorescence spectrophotometric analysis; type: nucleic-acid assay
How it was run: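 Oligonucleotides were pre-annealed at 95 °C for 10 min, then cooled slowly. Ligand (5 uM) was mixed with 20 uM DNA in buffer. Emission was collected over 550–800 nm, and enhancement was taken at 650 nm as F/F0.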

Quadruplex DNA [13] = experiment: Binding affinity to Mito 29 G4 DNA (unknown origin) assessed as change in melting temperature at 5 uM by circular dichroism spectroscopic analysis; type: nucleic-acid assay
Quadruplex DNA [14] = experiment: Binding affinity to Mito 81 G4 DNA (unknown origin) assessed as change in melting temperature at 5 uM by circular dichroism spectroscopic analysis; type: nucleic-acid assay
[15] = Drug localization in nucleus of human HCT-116 cells at upto 4 uM incubated for 1 hrs by hoechst33342 staining based live cell imaging analysis; type: ADME, subcellular; conditions: hct-116, 1 h
[16] = Drug localization in nucleus of human HCT-116 cells at 4 uM measured upto 12 hrs by hoechst33342 staining based live cell imaging analysis; type: ADME, subcellular; conditions: hct-116, 12 h
[17] = Drug localization in human HCT-116 cells by measuring red foci at 4 uM incubated for 1 hr in presence of MitoPDS by hoechst33342 staining based analysis; type: ADME, cell-based; conditions: hct-116, 1 h
How it was run: (§2)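 Pretreatment of live HCT116 cells: FCCP 1 uM for 20 min, cyclosporin A 1 uM for 24 h, DMOG 100 uM for 24 h, or MitoPDS at several concentrations for 3 h (applied after dye loading). Cells loaded with ligand 4 uM (excitation 488 nm) for 1 h and Hoechst33342 1 uM for 30 min. Red foci counted by confocal imaging in 100 cells. Mean ± SEM, t test.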

[18] = Drug localization in human HCT-116 cells by measuring red foci at 4 uM incubated for 1 hr in presence of DMOG by hoechst33342 staining based analysis; type: ADME, cell-based; conditions: hct-116, 1 h; how it was run: as §2
[19] = Drug localization in human HCT-116 cells by measuring red foci at 4 uM incubated for 1 hr in presence of DNA I by hoechst33342 staining based analysis; type: ADME, cell-based; conditions: hct-116, 1 h
How it was run: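 Live HCT116 cells loaded with ligand 4 uM for 1 h and Hoechst33342 1 uM for 30 min, then fixed. Fixed cells digested with 200 units DNase I or RNase A for 3 h. Red foci imaged by confocal microscopy in 100 cells. Mean ± SEM, t test.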

HCT-116 [20] = experiment: Antitumor activity against human HCT-116 cells assessed as increase in beta-galactosidase activity at upto 4 uM measured after 72 hrs relative to control; type: functional; conditions: up to 4 µM
How it was run: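 HCT116 cells were treated for 72 h across 0–4 uM. β-Galactosidase activity was then measured against untreated control. Data are given as mean ± SEM, with significance by t test.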

HCT-116 [21] = experiment: Upregulation of p53 level in human HCT-116 cells at upto 4 uM measured after 72 hrs by Western blot analysis; type: functional, cell-based
HCT-116 [22] = experiment: Upregulation of cleaved caspase-3 level in human HCT-116 cells at upto 4 uM measured after 72 hrs by Western blot analysis; type: functional, cell-based
How it was run: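 HCT116 cells treated with ligand at 0-4 uM for 72 h. Lysates immunoblotted for Lamin B1, p53, p21, p16, gamma-H2A.x, caspase-3 and cleaved caspase-3, with beta-actin as loading control.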

HCT-116 [23] = experiment: Inhibition of cell proliferation in human HCT-116 cells at upto 4 uM measured after 7 days by colony formation assay; type: functional, cell-based; conditions: time 7.0 day
How it was run: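 Colony formation: HCT116 cells treated for 7 days at 0, 1, 2 or 4 uM, colonies counted and quantified; mean ± SD.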

[24] = Toxicity in BALB/c nude mouse assessed as change in body weight at 5 mg/kg, iv administered every two days for 16 days; type: organism-based; conditions: in vivo, 384 h, time 16 day
How it was run: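 Male Balb/c nude mice bearing HCT116 xenografts, 6 per group, given PBS or ligand 5 mg/kg intravenously every two days. Body weight tracked over 16 days.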

HCT-116 [25] = experiment: Antitumor activity against human HCT-116 cells xenografted in Balb/c nude mouse model assessed as inhibition of tumor growth at 5 mg/kg, iv administered every two days for 16 days; type: functional, organism-based; conditions: time 16.0 day
How it was run: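 Male Balb/c nude mice carrying HCT116 xenografts, 6 per group. Dosing was intravenous every two days at 5 mg/kg, with a PBS-injected control group. Body weight and tumour growth were tracked. Tumours were excised and weighed after 16 days.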

HCT-116 [26] = experiment: Antitumor activity against human HCT-116 cells xenografted in Balb/c nude mouse model assessed as inhibition of tumor cell proliferation at 5 mg/kg, iv administered every two days for 16 days by Ki67 staining based analysis; type: functional, organism-based; conditions: time 16.0 day
How it was run: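 Tumours came from HCT116-xenografted male Balb/c nude mice given 5 mg/kg i.v. every two days, or PBS, for 16 days. Tumour tissue sections were stained by TUNEL for apoptosis and by Ki67 immunofluorescence for proliferation, then compared with the control group.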

[27] = Toxicity in BALB/c nude mouse assessed as effect on spleen at 5 mg/kg, iv measured after 16 hrs post injection by H and E staining based analysis; type: organism-based; conditions: in vivo
[28] = Toxicity in BALB/c nude mouse assessed as effect on kidney at 5 mg/kg, iv measured after 16 hrs post injection by H and E staining based analysis; type: organism-based; conditions: in vivo

What does the source list for `C(=C\c1ccc2ccccc2[n+]1CCCCCCCC[n+]1c(/C=C/c2ccc(N3CCCCC3)cc2)ccc2ccccc21)/c1ccc(N2CCCCC2)cc1.[I-].[I-]`?
IC50 (HepG2): > 40000 nM; IC50 at 48 h [1]: > 40000 nM; Activity (Quadruplex DNA [2]): inactive; Kd (Quadruplex DNA [3]): 60 nM; Kd (Quadruplex DNA [4]): 60 nM; Activity (HCT-116 [5]): Active; Activity (HCT-116 [6]): Active; Activity (HCT-116 [7]): Active; Activity (HCT-116 [8]): Active; Activity (HCT-116 [9]): Active; Activity (HCT-116 [10]): Dose-Dependent Effect; Activity (HCT-116 [11]): Active; Activity (Quadruplex DNA [12]): Active; ΔTm (Quadruplex DNA [13]): 3.6 °C; ΔTm (Quadruplex DNA [14]): 3.6 °C; Drug uptake [15]: Not Active; Drug uptake [16]: Not Active; Drug uptake [17]: Not Active; Drug uptake [18]: Not Active; Drug uptake [19]: Not Active; Activity (HCT-116 [20]): 17.63%; Activity (HCT-116 [21]): Active; Activity (HCT-116 [22]): Active; inhibition (HCT-116 [23]): Active; Activity [24]: Non-Toxic; Activity (HCT-116 [25]): Active; Activity (HCT-116 [26]): Active; Activity [27]: Non-Toxic; Activity [28]: Non-Toxic
